Data taken from ChEMBL document CHEMBL3351483, “Desmethyl macrolides: synthesis and evaluation of 4-desmethyl telithromycin” (ACS Med Chem Lett, 2014).
Values after ≈ are worked out from the molar mass of the structure shown.

Tests used:
Bacterial 70S ribosome = experiment: Binding affinity to Escherichia coli ribosomes after 2 hrs by fluorescence polarization assay in presence of BODIPY-labeled erythromycin A
Procedure, shortened: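 Competitive fluorescence polarization binding assay with isolated E. coli ribosomes and BODIPY-labelled erythromycin as the displaced probe; dissociation constant (Kd) derived from probe displacement.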

Escherichia coli [1] = experiment: Antimicrobial activity against tolC-negative Escherichia coli DK/2058G harboring ribosome A2058G mutant; format: functional
Procedure, shortened: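 MIC determination in a tolC(−) E. coli strain lacking the outer-membrane efflux pump, carrying a mixed ribosome population of wild-type and A2058G mutant at about 1:1.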

Staphylococcus aureus [2] = experiment: Antimicrobial activity against Staphylococcus aureus ATCC 33591 harboring ermA gene; format: functional
Staphylococcus aureus [3] = experiment: Antimicrobial activity against Staphylococcus aureus UCN14 harboring ribosome A2058T mutant; format: functional
Escherichia coli [4] = experiment: Antimicrobial activity against tolC-negative wild type Escherichia coli DK/pKK3535; format: functional
Procedure, shortened: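 MIC determined against E. coli DK/pKK3535, a tolC(−) strain that lacks the outer-membrane TolC efflux pump, which recognizes antibacterial drugs, and that carries wild-type ribosomes.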

Escherichia coli [5] = experiment: Antimicrobial activity against Escherichia coli SQ171/2058G harboring ribosome A2058G mutant; format: functional
[6] = Selectivity ratio of MIC for Escherichia coli […] harboring ribosome A2058G mutant to MIC for tolC-negative wild type Escherichia coli DK/pKK3535; format: functional

Row | SMILES | Kd (Bacterial 70S ribosome) [nM] | MIC (Escherichia coli [1]) [µg/mL] | MIC (Staphylococcus aureus [2]) [µg/mL] | MIC (Staphylococcus aureus [3]) [µg/mL] | MIC (Escherichia coli [4]) [µg/mL] | MIC (Escherichia coli [5]) [µg/mL] | Selectivity ratio [6]
1 | CC[C@H]1OC(=O)[C@H](C)C(=O)[C@H](C)[C@@H](O[C@@H]2O[C@H](C)C[C@H](N(C)C)[C@H]2O)[C@](C)(OC)C[C@@H](C)C(=O)[C@H](C)[C@H]2N(CCCCn3cnc(-c4cccnc4)c3)C(=O)O[C@]12C [TELITHROMYCIN] | 6.4 | 4 (≈ 4.93 µM) | > 128 | > 256 | 0.5 (≈ 0.616 µM) | > 256 | 
2 | CC[C@H]1OC(=O)[C@H](C)C(=O)C[C@@H](O[C@@H]2O[C@H](C)C[C@H](N(C)C)[C@H]2O)[C@](C)(OC)C[C@@H](C)C(=O)[C@H](C)[C@H]2N(CCCCn3cnc(-c4cccnc4)c3)C(=O)O[C@]12C | 6.4 | 1 (≈ 1.25 µM) | > 128 | > 128 | 0.5 (≈ 0.627 µM) | > 256 | 4
